{
  "source": "ChEMBL document CHEMBL2203081",
  "about": "(Bioorg Med Chem Lett, 2012)",
  "key": {"[1]": {"target": "Protein-tyrosine kinase 6 (Homo sapiens) (UniProt Q13882)", "experiment": "Inhibition of BRK assessed as residual activity at 10 uM", "procedure,_shortened": "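Radioactivity-based enzymatic assay against a panel of 131 kinases (Dundee profiling). Activity remaining was measured with compound present at the stated concentration.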"}, "[2]": {"target": "Serine/threonine-protein kinase Nek6 (Homo sapiens) (UniProt Q9HC98)", "experiment": "Inhibition of NEK6 assessed as residual activity at 10 uM"}, "[3]": {"target": "Receptor tyrosine-protein kinase erbB-2 (Homo sapiens) (UniProt P04626)", "experiment": "Inhibition of ERBB2 assessed as residual activity at 10 uM relative to control", "procedure,_shortened": "(§1)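 Competition kinase-binding assay (KINOMEscan) across a non-redundant panel of 329 kinases beyond the radiometric panel; residual binding expressed relative to control.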"}, "[4]": {"target": "BMP-2-inducible protein kinase (Homo sapiens) (UniProt Q9NSY1)", "experiment": "Inhibition of BIKE assessed as residual activity at 10 uM relative to control"}, "[5]": {"target": "Serine/threonine-protein kinase PLK2 (Homo sapiens) (UniProt Q9NYY3)", "experiment": "Inhibition of PLK2 assessed as residual activity at 10 uM relative to control"}, "[6]": {"target": "Insulin receptor-related protein (Homo sapiens) (UniProt P14616)", "experiment": "Inhibition of IRR assessed as residual activity at 1 uM", "procedure,_shortened": "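Radioactivity-based enzymatic activity assay of the named kinase, run as part of a 131-kinase specificity panel at the National Centre for Protein Kinase Profiling (Dundee). Residual activity was read at the stated single inhibitor concentration.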"}, "[7]": {"target": "Homeodomain-interacting protein kinase 3 (Homo sapiens) (UniProt Q9H422)", "experiment": "Inhibition of HIPK3 assessed as residual activity at 10 uM relative to control"}, "Mus musculus [8]": {"tested_on": "Mus musculus", "experiment": "Inhibition of LRRK2 in mouse assessed as inhibition of Ser935 autophosphorylation in kidney at 100 mg/kg, ip by immunoblot method", "type": "functional, organism-based", "parameters": "dose 100 mg/kg"}, "[9]": {"target": "STE20/SPS1-related proline-alanine-rich protein kinase (Homo sapiens) (UniProt Q9UEW8)", "experiment": "Inhibition of STK39 assessed as residual activity at 10 uM relative to control"}, "[10]": {"target": "Macrophage-stimulating protein receptor (Homo sapiens) (UniProt Q04912)", "experiment": "Inhibition of MST1R assessed as residual activity at 10 uM relative to control"}, "[11]": {"target": "Serine/threonine-protein kinase 35 (Homo sapiens) (UniProt Q8TDR2)", "experiment": "Inhibition of STK35 assessed as residual activity at 10 uM relative to control"}, "[12]": {"target": "Angiopoietin-1 receptor (Homo sapiens) (UniProt Q02763)", "experiment": "Inhibition of TIE2 assessed as residual activity at 10 uM"}, "Mus musculus [13]": {"tested_on": "Mus musculus", "experiment": "Inhibition of LRRK2 in mouse assessed as inhibition of Ser910 autophosphorylation in kidney at 100 mg/kg, ip by immunoblot method", "type": "functional, organism-based", "parameters": "dose 100 mg/kg"}, "[14]": {"target": "Receptor-interacting serine/threonine-protein kinase 2 (Homo sapiens) (UniProt O43353)", "sequence (O43353 whole entry)": "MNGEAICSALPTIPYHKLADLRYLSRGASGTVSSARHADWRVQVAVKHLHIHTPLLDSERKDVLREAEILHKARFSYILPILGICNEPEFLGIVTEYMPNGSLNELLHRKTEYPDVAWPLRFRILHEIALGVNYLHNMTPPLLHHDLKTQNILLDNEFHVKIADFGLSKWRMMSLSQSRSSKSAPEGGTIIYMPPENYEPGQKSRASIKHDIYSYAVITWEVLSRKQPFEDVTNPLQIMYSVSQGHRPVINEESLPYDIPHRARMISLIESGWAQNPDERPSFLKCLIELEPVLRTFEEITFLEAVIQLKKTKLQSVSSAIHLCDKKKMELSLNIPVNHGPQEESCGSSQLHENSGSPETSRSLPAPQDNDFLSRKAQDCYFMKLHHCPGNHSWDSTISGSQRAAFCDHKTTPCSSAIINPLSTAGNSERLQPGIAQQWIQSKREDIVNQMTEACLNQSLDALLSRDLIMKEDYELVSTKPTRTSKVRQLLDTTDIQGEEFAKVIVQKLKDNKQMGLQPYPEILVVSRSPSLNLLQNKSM", "experiment": "Inhibition of RIPK2 assessed as residual activity at 10 uM"}, "[15]": {"target": "T1, Serine/threonine-protein kinase D1 (Homo sapiens) (UniProt Q15139)", "T1 sequence (whole entry)": "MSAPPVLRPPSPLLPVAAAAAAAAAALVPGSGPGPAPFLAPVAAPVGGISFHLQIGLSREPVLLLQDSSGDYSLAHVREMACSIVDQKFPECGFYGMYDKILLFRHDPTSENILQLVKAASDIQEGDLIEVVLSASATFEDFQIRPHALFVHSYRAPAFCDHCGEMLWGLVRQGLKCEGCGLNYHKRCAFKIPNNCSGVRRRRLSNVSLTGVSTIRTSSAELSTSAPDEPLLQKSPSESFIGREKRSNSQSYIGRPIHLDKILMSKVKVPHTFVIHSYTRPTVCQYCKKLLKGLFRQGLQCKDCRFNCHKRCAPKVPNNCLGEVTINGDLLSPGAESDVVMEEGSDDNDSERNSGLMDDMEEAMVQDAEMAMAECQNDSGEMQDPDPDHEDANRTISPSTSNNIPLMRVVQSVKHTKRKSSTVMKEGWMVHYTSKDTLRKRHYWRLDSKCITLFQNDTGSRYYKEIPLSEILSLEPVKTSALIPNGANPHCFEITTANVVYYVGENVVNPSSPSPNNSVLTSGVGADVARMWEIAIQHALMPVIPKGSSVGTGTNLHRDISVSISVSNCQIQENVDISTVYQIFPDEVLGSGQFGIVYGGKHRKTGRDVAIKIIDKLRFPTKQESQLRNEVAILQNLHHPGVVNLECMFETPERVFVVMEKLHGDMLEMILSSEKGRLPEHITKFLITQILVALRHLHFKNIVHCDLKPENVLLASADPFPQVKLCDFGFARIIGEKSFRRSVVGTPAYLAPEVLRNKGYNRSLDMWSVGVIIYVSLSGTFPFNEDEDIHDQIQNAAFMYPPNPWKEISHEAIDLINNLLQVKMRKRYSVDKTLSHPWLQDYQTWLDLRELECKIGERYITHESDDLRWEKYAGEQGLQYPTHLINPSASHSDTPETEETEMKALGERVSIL", "experiment": "Inhibition of PKD1 assessed as residual activity at 10 uM"}, "[16]": {"target": "Casein kinase II subunit alpha' (Homo sapiens) (UniProt P19784)", "experiment": "Inhibition of CSNK2A2 assessed as residual activity at 10 uM relative to control", "procedure,_shortened": "as §1"}, "[17]": {"target": "Dual specificity protein kinase CLK4 (Homo sapiens) (UniProt Q9HAZ1)", "experiment": "Inhibition of CLK4 assessed as residual activity at 10 uM relative to control", "procedure,_shortened": "as §1"}, "[18]": {"target": "MAP kinase-interacting serine/threonine-protein kinase 2 (Homo sapiens) (UniProt Q9HBH9)", "experiment": "Inhibition of MKNK2 assessed as residual activity at 10 uM relative to control"}, "[19]": {"target": "Mitogen-activated protein kinase kinase kinase 9 (Homo sapiens) (UniProt P80192)", "experiment": "Inhibition of MLK1 assessed as residual activity at 1 uM"}, "[20]": {"target": "Tyrosine-protein kinase SYK (Homo sapiens) (UniProt P43405)", "experiment": "Inhibition of SYK assessed as residual activity at 10 uM"}, "[21]": {"target": "Mitogen-activated protein kinase 11 (Homo sapiens) (UniProt Q15759)", "experiment": "Inhibition of p38-beta assessed as residual activity at 10 uM relative to control"}, "[22]": {"target": "Serine/threonine-protein kinase PknB (Mycobacterium tuberculosis) (UniProt P9WI81)", "sequence (P9WI81 whole entry)": "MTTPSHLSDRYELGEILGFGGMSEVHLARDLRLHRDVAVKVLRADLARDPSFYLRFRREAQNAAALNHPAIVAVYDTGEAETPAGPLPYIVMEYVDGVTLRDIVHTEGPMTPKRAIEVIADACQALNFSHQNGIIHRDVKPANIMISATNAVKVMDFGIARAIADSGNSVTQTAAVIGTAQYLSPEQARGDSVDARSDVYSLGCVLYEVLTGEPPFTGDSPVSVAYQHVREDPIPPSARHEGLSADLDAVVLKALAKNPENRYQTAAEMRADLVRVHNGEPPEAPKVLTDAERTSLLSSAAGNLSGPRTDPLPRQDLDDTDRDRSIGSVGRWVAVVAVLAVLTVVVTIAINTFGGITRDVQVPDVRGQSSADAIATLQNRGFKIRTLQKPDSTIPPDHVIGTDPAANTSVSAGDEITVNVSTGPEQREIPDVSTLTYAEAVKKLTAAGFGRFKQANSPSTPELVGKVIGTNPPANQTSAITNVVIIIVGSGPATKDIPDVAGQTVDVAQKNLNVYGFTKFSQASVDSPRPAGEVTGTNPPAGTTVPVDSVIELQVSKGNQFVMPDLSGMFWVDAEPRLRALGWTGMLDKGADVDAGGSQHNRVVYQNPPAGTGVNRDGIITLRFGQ", "experiment": "Inhibition of Mycobacterium tuberculosis PKNB assessed as residual activity at 10 uM relative to control"}, "[23]": {"target": "Calcium/calmodulin-dependent protein kinase type II subunit delta (Homo sapiens) (UniProt Q13557)", "sequence (Q13557 whole entry)": "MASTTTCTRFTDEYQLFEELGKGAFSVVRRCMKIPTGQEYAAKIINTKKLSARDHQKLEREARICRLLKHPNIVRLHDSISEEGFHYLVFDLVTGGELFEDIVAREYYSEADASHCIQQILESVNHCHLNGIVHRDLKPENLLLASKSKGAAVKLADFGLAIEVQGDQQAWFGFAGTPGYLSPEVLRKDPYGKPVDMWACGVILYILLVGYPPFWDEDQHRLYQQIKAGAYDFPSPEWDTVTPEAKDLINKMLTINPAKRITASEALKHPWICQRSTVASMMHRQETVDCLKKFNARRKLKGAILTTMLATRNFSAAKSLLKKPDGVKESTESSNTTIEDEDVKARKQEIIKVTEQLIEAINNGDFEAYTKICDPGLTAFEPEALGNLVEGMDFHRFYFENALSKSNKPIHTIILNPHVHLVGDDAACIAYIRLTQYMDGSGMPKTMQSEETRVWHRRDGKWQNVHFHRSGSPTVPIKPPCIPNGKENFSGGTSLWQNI", "experiment": "Inhibition of CAMK2D assessed as residual activity at 10 uM relative to control"}, "[24]": {"target": "Mitogen-activated protein kinase 1 (Homo sapiens) (UniProt P28482)", "sequence (P28482 whole entry)": "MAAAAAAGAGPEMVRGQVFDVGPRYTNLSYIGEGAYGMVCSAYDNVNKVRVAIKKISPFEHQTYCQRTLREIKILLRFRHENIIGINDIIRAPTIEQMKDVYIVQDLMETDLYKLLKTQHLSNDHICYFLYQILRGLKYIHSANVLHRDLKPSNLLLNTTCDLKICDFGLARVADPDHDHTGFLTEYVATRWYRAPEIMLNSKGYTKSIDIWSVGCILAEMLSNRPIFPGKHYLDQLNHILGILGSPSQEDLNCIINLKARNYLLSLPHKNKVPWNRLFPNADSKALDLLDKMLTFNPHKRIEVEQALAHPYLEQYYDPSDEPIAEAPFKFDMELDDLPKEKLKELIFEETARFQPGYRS", "experiment": "Inhibition of ERK2 assessed as residual activity at 10 uM relative to control"}, "[25]": {"target": "Mitogen-activated protein kinase 14 (Homo sapiens) (UniProt Q16539)", "sequence (Q16539 whole entry)": "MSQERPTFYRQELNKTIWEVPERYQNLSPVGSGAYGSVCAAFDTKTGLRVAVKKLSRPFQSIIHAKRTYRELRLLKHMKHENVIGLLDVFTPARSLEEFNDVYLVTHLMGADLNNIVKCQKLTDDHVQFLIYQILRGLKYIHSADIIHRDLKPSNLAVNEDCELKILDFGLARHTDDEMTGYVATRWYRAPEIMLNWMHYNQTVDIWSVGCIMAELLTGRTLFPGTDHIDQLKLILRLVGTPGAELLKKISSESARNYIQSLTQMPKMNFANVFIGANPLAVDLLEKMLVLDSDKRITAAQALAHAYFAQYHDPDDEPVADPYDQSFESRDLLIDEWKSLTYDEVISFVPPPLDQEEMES", "experiment": "Inhibition of p38a MAPK assessed as residual activity at 10 uM"}, "[26]": {"target": "Serine/threonine-protein kinase WNK1 (Homo sapiens) (UniProt Q9H4A3)", "sequence (Q9H4A3 whole entry, looked up)": "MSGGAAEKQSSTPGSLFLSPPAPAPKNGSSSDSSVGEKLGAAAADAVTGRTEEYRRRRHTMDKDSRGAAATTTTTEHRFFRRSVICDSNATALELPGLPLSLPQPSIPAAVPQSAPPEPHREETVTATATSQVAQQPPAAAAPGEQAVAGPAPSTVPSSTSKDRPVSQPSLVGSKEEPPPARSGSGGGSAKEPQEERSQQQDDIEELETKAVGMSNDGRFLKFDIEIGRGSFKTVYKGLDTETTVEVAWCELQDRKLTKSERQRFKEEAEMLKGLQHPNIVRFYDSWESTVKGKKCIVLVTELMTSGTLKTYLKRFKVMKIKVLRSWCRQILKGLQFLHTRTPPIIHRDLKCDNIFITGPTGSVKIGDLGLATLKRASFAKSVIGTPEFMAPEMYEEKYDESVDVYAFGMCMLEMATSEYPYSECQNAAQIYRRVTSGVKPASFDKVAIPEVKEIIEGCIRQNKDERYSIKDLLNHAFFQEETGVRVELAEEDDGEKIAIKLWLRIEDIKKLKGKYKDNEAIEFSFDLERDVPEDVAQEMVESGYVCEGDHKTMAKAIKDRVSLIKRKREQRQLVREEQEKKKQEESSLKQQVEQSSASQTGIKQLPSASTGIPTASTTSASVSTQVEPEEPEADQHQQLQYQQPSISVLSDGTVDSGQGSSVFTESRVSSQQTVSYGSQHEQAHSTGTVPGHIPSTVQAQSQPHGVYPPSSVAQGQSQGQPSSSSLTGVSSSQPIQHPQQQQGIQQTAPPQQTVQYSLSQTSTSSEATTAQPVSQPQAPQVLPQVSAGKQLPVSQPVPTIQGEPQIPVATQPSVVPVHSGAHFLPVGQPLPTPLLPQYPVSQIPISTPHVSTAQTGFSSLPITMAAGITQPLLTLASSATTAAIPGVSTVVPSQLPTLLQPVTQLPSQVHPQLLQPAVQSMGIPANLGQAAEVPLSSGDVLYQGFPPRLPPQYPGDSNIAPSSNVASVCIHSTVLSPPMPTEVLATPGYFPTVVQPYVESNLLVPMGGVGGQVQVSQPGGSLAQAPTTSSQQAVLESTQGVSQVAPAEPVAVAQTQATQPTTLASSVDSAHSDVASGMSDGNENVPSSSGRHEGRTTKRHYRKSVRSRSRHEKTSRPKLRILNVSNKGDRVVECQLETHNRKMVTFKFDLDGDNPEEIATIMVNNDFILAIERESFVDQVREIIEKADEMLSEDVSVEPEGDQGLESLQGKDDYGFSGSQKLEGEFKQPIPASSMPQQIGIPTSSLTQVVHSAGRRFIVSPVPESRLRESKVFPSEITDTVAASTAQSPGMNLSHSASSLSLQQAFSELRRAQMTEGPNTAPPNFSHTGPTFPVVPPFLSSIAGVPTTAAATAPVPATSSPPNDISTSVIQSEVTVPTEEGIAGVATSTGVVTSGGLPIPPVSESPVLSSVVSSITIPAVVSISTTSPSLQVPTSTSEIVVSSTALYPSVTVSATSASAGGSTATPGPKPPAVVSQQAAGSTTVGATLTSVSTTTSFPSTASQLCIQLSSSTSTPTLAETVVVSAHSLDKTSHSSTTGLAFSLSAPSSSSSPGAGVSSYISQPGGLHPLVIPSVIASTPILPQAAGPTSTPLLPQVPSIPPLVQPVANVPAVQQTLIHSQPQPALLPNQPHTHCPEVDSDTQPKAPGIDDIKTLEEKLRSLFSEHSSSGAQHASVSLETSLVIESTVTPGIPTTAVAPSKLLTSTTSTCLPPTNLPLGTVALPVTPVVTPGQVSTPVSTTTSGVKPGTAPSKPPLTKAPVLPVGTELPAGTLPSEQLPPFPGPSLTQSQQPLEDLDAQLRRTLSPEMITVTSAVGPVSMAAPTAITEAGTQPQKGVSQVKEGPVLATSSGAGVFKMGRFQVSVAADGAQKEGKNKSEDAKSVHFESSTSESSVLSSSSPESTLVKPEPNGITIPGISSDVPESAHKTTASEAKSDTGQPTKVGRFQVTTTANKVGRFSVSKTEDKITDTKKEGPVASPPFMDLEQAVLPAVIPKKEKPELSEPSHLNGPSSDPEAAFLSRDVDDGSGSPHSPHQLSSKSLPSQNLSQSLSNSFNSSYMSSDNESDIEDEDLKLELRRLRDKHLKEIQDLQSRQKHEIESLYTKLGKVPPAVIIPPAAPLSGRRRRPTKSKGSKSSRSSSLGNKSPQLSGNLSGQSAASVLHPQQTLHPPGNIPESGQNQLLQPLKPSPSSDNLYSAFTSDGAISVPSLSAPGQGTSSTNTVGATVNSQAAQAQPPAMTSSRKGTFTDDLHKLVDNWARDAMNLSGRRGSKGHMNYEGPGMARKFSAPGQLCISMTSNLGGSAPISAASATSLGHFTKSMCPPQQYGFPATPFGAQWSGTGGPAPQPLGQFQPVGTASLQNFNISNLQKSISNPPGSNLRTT", "experiment": "Inhibition of WNK1 assessed as residual activity at 1 uM"}},
  "note": "The source made the active and inactive calls. No cut-off for these calls is given here.",
  "data": [
    {"compound": "O=C(Nc1cccnc1)c1cc(-c2ccnc(F)c2)ccc1OCc1ccccc1", "values": [
      {"measurement": "Activity", "setting": "[1]", "result": 101, "unit": "%"},
      {"measurement": "Activity", "setting": "[2]", "result": 65, "unit": "%"},
      {"measurement": "Activity", "setting": "[3]", "result": 57, "unit": "%"},
      {"measurement": "Activity", "setting": "[4]", "result": 65, "unit": "%"},
      {"measurement": "Activity", "setting": "[5]", "result": 69, "unit": "%"},
      {"measurement": "Activity", "setting": "[6]", "result": 76, "unit": "%"},
      {"measurement": "Activity", "setting": "[7]", "result": 58, "unit": "%"},
      {"measurement": "inhibition", "setting": "Mus musculus [8]", "result": "Active"},
      {"measurement": "Activity", "setting": "[9]", "result": 63, "unit": "%"},
      {"measurement": "Activity", "setting": "[10]", "result": 17, "unit": "%"},
      {"measurement": "Activity", "setting": "[11]", "result": 44, "unit": "%"},
      {"measurement": "Activity", "setting": "[12]", "result": 133, "unit": "%"},
      {"measurement": "inhibition", "setting": "Mus musculus [13]", "result": "Active"},
      {"measurement": "Activity", "setting": "[14]", "result": 56, "unit": "%"},
      {"measurement": "Activity", "setting": "[15]", "result": 76, "unit": "%"},
      {"measurement": "Activity", "setting": "[16]", "result": 70, "unit": "%"},
      {"measurement": "Activity", "setting": "[17]", "result": 46, "unit": "%"},
      {"measurement": "Activity", "setting": "[18]", "result": 52, "unit": "%"},
      {"measurement": "Activity", "setting": "[19]", "result": 69, "unit": "%"},
      {"measurement": "Activity", "setting": "[20]", "result": 125, "unit": "%"},
      {"measurement": "Activity", "setting": "[21]", "result": 74, "unit": "%"},
      {"measurement": "Activity", "setting": "[22]", "result": 72, "unit": "%"},
      {"measurement": "Activity", "setting": "[23]", "result": 64, "unit": "%"},
      {"measurement": "Activity", "setting": "[24]", "result": 44, "unit": "%"},
      {"measurement": "Activity", "setting": "[25]", "result": 102, "unit": "%"},
      {"measurement": "Activity", "setting": "[26]", "result": 104, "unit": "%"}
    ]}
  ]
}
